Assay results reported in PMC10682124 (Materials Today Bio, 2023).

Assays:
[1] = test system: SR Ca^2+ overload related tachyarrhythmias in CPVT; conditions: cited from earlier work
ICR mice [2] = assay: H&E staining pathological examination of heart; assay type: in vivo; conditions: 12 h after intravenous injection, n = 6
In short: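 Twelve hours after intravenous dosing (test compound at 5 mg/kg peptide equivalent, free peptide, empty carrier or control; n = 6), heart tissue was fixed in 4 % paraformaldehyde. It then underwent routine hematoxylin-eosin staining for histopathological examination.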

[3] = Plasma OpiCa1 concentration in vivo by ELISA; conditions: mice, injection of free OpiCa1 5 mg/kg
ICR mice [4] = assay: Blood biochemical examinations; assay type: in vivo; conditions: i.v. 5 mg/kg OpiCa1 equivalent, 12 h, n = 6
In short: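 Blood was drawn from the inner canthus into anticoagulant tubes 12 h after dosing and assayed for ALT, AST, CK, CK-MB, LDH, creatinine and uric acid. Data are mean ± SD; two-group comparisons used two-tailed Mann-Whitney tests.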

RyRs = conditions: read-out: affinity between OpiCa1 and RyRs; cited from earlier work
H9C2 cells = assay: Flow cytometry, Annexin V-FITC / propidium iodide apoptosis; assay type: cell-based, rat; conditions: 100 μM OpiCa1, 12 h, Annexin V-FITC/PI flow cytometry
cardiac tissue = assay: Cardiac immunohistochemistry with OpiCa1 polyclonal antibody; assay type: in vivo; conditions: mice, 12 h, self-prepared OpiCa1 polyclonal antibody, n = 6; in words

| Substance | antagonism of SR Ca^2+ overload related tachyarrhythmias [1] | pathological examination of heart (H&E) (ICR mice [2]) | time to complete disappearance from plasma [3] [h] | cardiac function (CK, CK-MB, and LDH) (ICR mice [4]) | liver function (ALT and AST) (ICR mice [4]) | renal function (Crea and UA) (ICR mice [4]) | Kd (RyRs) [nM] | proportion of apoptotic cells (H9C2 cells) | distribution in cardiac tissue by immunohistochemistry (cardiac tissue) |
| --- | --- | --- | --- | --- | --- | --- | --- | --- | --- |
| Imperacalcin | can antagonize SR Ca^2+ overload related tachyarrhythmias such as PVCs and non-sustained BVTs in CPVT | – | – | – | – | – | – | – | – |
| Opicalcin1 [OpiCa1] | – | clear myocardial fibers and stripes | ≤ 48 | no significant differences | no significant differences | no significant differences | ~0.3 | about 1.5% | significantly distributed in cardiac tissue |
